Assay outcomes as filed in PubChem.
In the library only some 3.4% were active in any assay of this set; here they are far more common.
MEKK3 PB1 HTS: raises or lowers MEK5 binding to the human MEKK3 PB1 domain | Q99759 | bead-based flow cytometry, Alexa488-MEK5 binding to MEKK3; actives lie on both sides; 0 = blocked by unlabeled MEK5, 100 = vehicle | binding response (% of control), % at 10 µM | hit rate 1.4% among 290,000 | AID 1529;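 active = binding response more than 3 SD above or below the average of its plate-row segment, actives on both sides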;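 note: Alexa488 bead fluorescence after subtracting the streptavidin-only scavenger bead signal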
Target sequence (Q99759 whole entry, looked up, the tested form may be a part): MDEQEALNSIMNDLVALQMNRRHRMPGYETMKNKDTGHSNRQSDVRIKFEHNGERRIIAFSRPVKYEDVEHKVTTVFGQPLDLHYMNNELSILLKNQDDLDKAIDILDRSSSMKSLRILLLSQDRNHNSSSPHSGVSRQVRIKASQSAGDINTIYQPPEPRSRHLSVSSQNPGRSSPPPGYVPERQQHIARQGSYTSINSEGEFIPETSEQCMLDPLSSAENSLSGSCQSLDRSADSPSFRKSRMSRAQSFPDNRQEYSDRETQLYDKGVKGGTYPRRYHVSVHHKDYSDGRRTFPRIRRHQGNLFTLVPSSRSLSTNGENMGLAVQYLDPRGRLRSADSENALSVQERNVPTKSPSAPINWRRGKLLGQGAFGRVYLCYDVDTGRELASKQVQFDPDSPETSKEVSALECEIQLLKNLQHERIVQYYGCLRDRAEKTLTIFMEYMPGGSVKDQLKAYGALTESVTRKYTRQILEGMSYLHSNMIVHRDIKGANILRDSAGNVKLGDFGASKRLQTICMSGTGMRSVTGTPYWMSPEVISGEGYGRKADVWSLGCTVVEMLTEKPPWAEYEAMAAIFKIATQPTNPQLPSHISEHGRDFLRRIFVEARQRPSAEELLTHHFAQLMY
VIM-2 inhibitor: inhibitors of Pseudomonas aeruginosa VIM-2 metallo-beta-lactamase; purified VIM-2, nitrocefin hydrolysis, epi-absorbance fluorescence; inhibition, % at 5.6 µM; hit rate 0.89% among 290,000; AID 1527;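 active = inhibition above the mean of all tested compounds plus 3 SD, cutoff set per screening run, cut at about 7.5% in these data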;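 note: red hydrolysis product quenches plate fluorescence so inhibitors raise well fluorescence; 0% = enzyme with DMSO and 100% = DMSO without enzyme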
MEKK2wt PB1 HTS: raises or lowers MEK5 binding to wildtype human MEKK2 PB1 domain. bead flow cytometry, Alexa488-MEK5 binding to MEKK2 WT; actives lie on both sides. binding response (% of control), % at 10 µM. hit rate 1.1% among 290,000; in the data active = binding response below about 67% or above about 130%
MEKK2 mut-MEK5: signal of MEK5 binding to mutant human MEKK2 PB1 domain. bead flow cytometry, Alexa488-MEK5 binding to MEKK2 mutant. percent response, % at 10 µM. hit rate 0.35% among 290,000; in the data active = percent response above about 24%, passing the limit was not always enough
IMP-1 inh: inhibitors of Pseudomonas aeruginosa IMP-1 metallo-beta-lactamase | purified IMP-1, nitrocefin hydrolysis, epi-absorbance fluorescence | inhibition, % at 5.6 µM | hit rate 0.45% among 290,000 | AID 1556;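 active = inhibition above the mean plus 3 SD of all compounds in the same screening run, cut at about 4.5% in these data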;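 note: 0% = IMP-1 with DMSO and 100% = DMSO wells lacking enzyme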
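System: Purified recombinant IMP-1 metallo-beta-lactamase enzyme | Measured by: Fluorescence quenching readout, ex 480/em 530 nm | Replication: Singlicate | Incubation: 15 min preincubation plus 25 min reaction at 25 °C | Evaluation: Percent inhibition from optical density relative to buffer-blank wells | Benchmarks: DMSO with and without IMP-1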
MEKK2wt confirm: raises or lowers MEK5 binding to wildtype human MEKK2, retest; bead flow cytometry, Alexa488-MEK5 binding to MEKK2 WT; actives lie on both sides; binding response (% of control), % at 10 µM; shares compounds with MEKK3 PB1 HTS; hit rate 2.4% among 5,900; in the data active = binding response below about 16% or above about 210%; inactive = in between
MEKK2mut confirm: signal of MEK5 binding to mutant human MEKK2, retest; shares compounds with MEKK3 PB1 HTS; bead flow cytometry, Alexa488-MEK5 binding to MEKK2 mutant; percent response, % at 10 µM; hit rate 2% among 5,900; in the data active = percent response mostly above about 71%, no sharp cut-off; inactive = mostly below about 38%;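 note: higher means compound restores mutant binding toward wildtype level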
MEKK3-MEK5 inh: confirmation of inhibitors of MEK5 binding to human MEKK3. bead flow cytometry, Alexa488-MEK5 binding to MEKK3; stronger effect = lower value. binding response (% of control), % at 10 µM. shares compounds with MEKK3 PB1 HTS. hit rate 1.8% among 5,900;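 active = binding response below 72% of control, or above a set upper limit, though filed actives all read lower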;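 note: 100% = DMSO only wells and 0% = binding blocked by excess unlabeled MEK5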
Numbers without * were called inactive; . = not tested or not shown; [ ] = remark or other dose.

SMILES	MEKK3 PB1 HTS	VIM-2 inhibitor	MEKK2wt PB1 HTS	MEKK2 mut-MEK5	IMP-1 inh	MEKK2wt confirm	MEKK2mut confirm	MEKK3-MEK5 inh
O=C(N/N=C/c1cccnc1)C(O)c1ccccc1 (configuration not stated)	146*	-4	110	1	-2	106	4	107
CN1C(=O)C(=O)/C(=C(/O)c2ccccc2)C1c1ccc(Br)cc1 (configuration not stated)	107	1	111	6	-3	.	.	.
C=CCSc1ncccc1C(=O)NCc1ccccc1	103	-2	102	0	-2	.	.	.
Cc1oc(-c2cccs2)nc1CS(=O)CC(=O)NCCCOC(C)C (configuration not stated)	97	0	99	0	-1	.	.	.
Cc1cc(O)c(N)c(C)c1Cl	103	-1	92	-10	-11	.	.	.
Cc1cc(C(=O)OCC(=O)N2CCOCC2)c2ccccc2n1	106	-1	110	6	-4	.	.	.
Cn1c(=O)cc(OCCCC(=O)NCc2cccnc2)c2ccccc21	48*[inhibitor]	0	51	-16	0	100	-3	99
Cc1ccc(CNC(=O)c2ccccc2NS(=O)(=O)c2ccc(Cl)nc2)cc1	104	-1	107	7	-2	.	.	.
COc1cc(CNC(C)c2ccccc2)cc(Br)c1OCc1ccccc1 (configuration not stated)	112	-3	192*	17	-4	164	31	105
CCCCCc1ccc(OCCOCCn2c[n+](C)c3ccccc32)c(CCCCC)c1	79	-1	232*	23	-1	186	52	106
COc1ccc(C(=N/O)/C(=N/O)c2ccc(OC)cc2)cc1	105	-4	101	1	2	.	.	.
CCCN1C(=O)SC(CC(=O)Nc2ccc(Br)cc2)C1=O (configuration not stated)	2.0*[inhibitor]	-3	3.0*[inhibitor]	-24	-2	100	-4	101
Cn1cc(CNC(=O)c2sc3cccc(Cl)c3c2Cl)cn1	131*	-2	102	11	-1	96	2	101
COC(=O)C1=NNC2(c3ccc(C)cc3)C(=O)N(c3ccc(C)cc3)C(=O)C12 (configuration not stated)	102	-2	97	5	-3	.	.	.
Cc1ccc(NC(=O)c2c([N+](=O)[O-])c(C(C)(C)C)nn2C)c(C)c1	137*	-1	109	1	-2	103	4	105
O=C(Nc1ccc(Cl)cc1)c1ccc2c(=O)n3c(nc2c1)CCCCC3	104	-2	101	3	-3	.	.	.
Cc1nc(C(=O)N2CCCC(N3CCN(c4ccccc4C)CC3)C2)cs1 (configuration not stated)	107	-3	111	7	-2	.	.	.
S=C(Nc1ccc(Cl)c(Cl)c1)NC1CCN(Cc2ccccc2)CC1	111	0	168*	34*	1	171	35	110
Cn1cc(C(=O)NCc2cccnc2)c(=O)c2cc(S(=O)(=O)N3CCCCCC3)ccc21	113	-3	101	2	-2	.	.	.
CCc1cccc(C)c1N(C(=O)Cn1c(=O)[nH]c2ccccc21)C(C)COC (configuration not stated)	111	-1	114	24*	-2	99	-3	100
Cc1ccccc1-n1c(C)nnc1SCC(=O)NNC(=O)c1ccccc1	148*	-2	104	0	-2	93	1	95
CC(C)CC(NC(=O)C(CC(C)C)NC(=O)C(Cc1ccc(OCc2ccccc2)cc1)NC(=O)OC(C)(C)C)C(N)=O (configuration not stated)	99	0	97	-4	-1	.	.	.
CNC(=O)c1c(NC(=O)c2cccc(N3C(=O)CCC3=O)c2)sc2c1CCC2	98	4	97	-2	1	.	.	.
Cc1cc(C(=O)COC(=O)Cc2n[nH]c(=O)c3ccccc23)c(C)n1-c1ccc2c(c1)OCCO2	135*	-1	102	0	-3	101	-5	96
CCOc1cc(S(=O)(=O)NC2CC(C)(C)NC(C)(C)C2)ccc1Cl	98	-3	106	6	-2	.	.	.
SMILES	MEKK3 PB1 HTS	VIM-2 inhibitor	MEKK2wt PB1 HTS	MEKK2 mut-MEK5	IMP-1 inh	MEKK2wt confirm	MEKK2mut confirm	MEKK3-MEK5 inh
CCOC(=O)c1c(CSc2nc(C)cc(C)c2C#N)n(C)c2cc(Br)c(OC(C)=O)cc12	101	-1	96	1	-1	.	.	.
O=C1NNC(c2ccccc2)=N/C1=C\c1ccco1	57	1	44*[inhibitor]	-35	0	100	5	103
CCOC(=O)C1=C(CC)Nc2ccccc2N=C1NC(=O)Nc1ccc(Cl)c(Cl)c1	97	-3	145*	20	-6	148	-7	98
c1cc2nc(C34CC5CC(CC(C5)C3)C4)[nH]c2cn1	2.0*[inhibitor]	-1	3.0*[inhibitor]	-15	-2	96	-3	97
O=C(NNC(=S)Nc1ccc(Br)cc1)c1ccc(N2CCOCC2)c([N+](=O)[O-])c1	137*	-6	112	0	-4	104	0	102
CN1CCN(CCCN2c3ccccc3Sc3ccc(C(F)(F)F)cc32)CC1	84	-4	168*	16	-3	137	21	106
FC(F)(F)c1cc(-c2ccco2)nc(NCc2cccnc2)n1	.	-4	.	.	-3	.	.	.
C/C(=N\NC(=O)c1cccc(S(=O)(=O)Nc2ccccc2Cl)c1)c1ccco1	102	-3	103	0	-1	.	.	.
CC(C)C[C@@H](C(=O)NC1CCN(Cc2ccccc2)CC1)N1C(=O)N2CCc3c([nH]c4ccccc34)[C@@]2(C)C1=O	108	-3	142*	20	-4	135	26	109
COc1ccc(-c2[nH]ncc2CN2CCC(C(=O)c3ccc(F)cc3)CC2)cc1	103	2	109	4	-1	.	.	.
CC1=C(C(=O)OC(C)C)C(C2CC=CCC2)NC(=O)N1 (configuration not stated)	0.0*[inhibitor]	-4	-4.0*[inhibitor]	-40	-2	103	10	105
Cc1nc(N2CCC(C(N)=O)CC2)c2c(-c3cccs3)csc2n1	105	-1	99	-9	-1	.	.	.
O=C(CC1CCCC1)Nc1cccc(Br)c1	100	-1	94	1	-1	.	.	.
COc1cc(/C=C(\NC(=O)c2ccccc2)C(=O)NCC(=O)O)c([N+](=O)[O-])cc1OC	132*	-3	108	0	-3	109	21	111
Cc1c(C(=O)NCc2c(F)cc(F)cc2F)oc2ccc(S(=O)(=O)N3CCOCC3)cc12	100	-2	100	-2	-2	.	.	.
COc1ccc(C(=O)NCc2n[nH]c(=S)n2-c2ccccc2)cc1OC	-1.0*[inhibitor]	0	-5.0*[inhibitor]	-40	-5	110	11	107
O=C(CC(c1ccco1)S(=O)(=O)c1ccccc1)c1ccccc1 (configuration not stated)	136*	-2	118	1	-2	98	3	102
Cc1cc(-c2n[nH]c(=S)n2/N=C/c2ccc(Cl)c([N+](=O)[O-])c2)n[nH]1	155*	-1	109	0	0	103	-5	104
